# This is a sample that favours compounds with a hit; in the whole collection about 1.1% have one here.
# Tb MetRS inh – Trypanosoma brucei MetRS inhibition; purified T. brucei MetRS, ATP depletion, Kinase-Glo luminescence; inhibition, % at 11.9 µM; hit rate 0.4% among 360,000; AID 624268;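 active = inhibition above a per-plate cutoff of the control wells' mean inhibition plus 3 SD, cut at about 5.5% in these data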;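 note: 0% = DMSO wells median and 100% = median of wells with control inhibitor compound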
#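 Material – parasite MetRS enzyme · Medium – HEPES-MgCl2-KCl buffer plus DTT, spermine, BSA, pyrophosphatase · Reagent – ATP, methionine and E. coli bulk tRNA substrates · Times – 15 min enzyme-compound preincubation, 2 h reaction, 10 min detection, 25 °C · Measured by – luminescence of leftover ATP · Evaluation – percent inhibition relative to median high and low control wells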
# MT1-MMP act inh – blocks activation of human MT1-MMP. P50281. HT1080 RFP-PRO-GFP cells, GFP/RFP ratio fluorescence, overnight; percent of plate control window, DMSO zero. GFP/RFP ratio change, % at 20 µM. hit rate 0.061% among 360,000;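 active = GFP/RFP ratio change of at least 30% with cell ATP level not reduced by more than half and red fluorescence within 50% of control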
#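 Assay system: HT1080 cells carrying an RFP-PRO-GFP reporter | Dosing: Single dose of 20 µM compound, 1% DMSO final | Incubation: Cells overnight before dosing, compound overnight, 37 °C, 5% CO2 | Evaluation: GFP/RFP fluorescence ratio | Control set: DMSO and RFP-L50D-GFP cell wells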
# SKN-1 block – inhibitors of C. elegans SKN-1; hit rate 0.49% among 360,000; C. elegans VP596 Pgst-4::GFP/RFP ratio, acrylamide-induced, 24 h; inhibition, % at 21.8 µM;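 active = interference check ratio from 0.5 to 1.5 plus GFP to RFP signal ratio inhibition reaching or exceeding a fixed threshold, cut at about 30% in these data, passing the limit was not always enough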
# NPR2 activator – GC-B (human) receptor activation; activation, % at 10 µM; HEK293-GC-B cells, CNP EC30, cGMP TR-FRET; 0% at EC30 CNP, 100% saturating CNP; hit rate 0.11% among 370,000;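 active = activation at 10 µM reaching about 35% in either raw or pattern-adjusted values, limit read from the data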
# Target sequence (P20594 whole entry, looked up): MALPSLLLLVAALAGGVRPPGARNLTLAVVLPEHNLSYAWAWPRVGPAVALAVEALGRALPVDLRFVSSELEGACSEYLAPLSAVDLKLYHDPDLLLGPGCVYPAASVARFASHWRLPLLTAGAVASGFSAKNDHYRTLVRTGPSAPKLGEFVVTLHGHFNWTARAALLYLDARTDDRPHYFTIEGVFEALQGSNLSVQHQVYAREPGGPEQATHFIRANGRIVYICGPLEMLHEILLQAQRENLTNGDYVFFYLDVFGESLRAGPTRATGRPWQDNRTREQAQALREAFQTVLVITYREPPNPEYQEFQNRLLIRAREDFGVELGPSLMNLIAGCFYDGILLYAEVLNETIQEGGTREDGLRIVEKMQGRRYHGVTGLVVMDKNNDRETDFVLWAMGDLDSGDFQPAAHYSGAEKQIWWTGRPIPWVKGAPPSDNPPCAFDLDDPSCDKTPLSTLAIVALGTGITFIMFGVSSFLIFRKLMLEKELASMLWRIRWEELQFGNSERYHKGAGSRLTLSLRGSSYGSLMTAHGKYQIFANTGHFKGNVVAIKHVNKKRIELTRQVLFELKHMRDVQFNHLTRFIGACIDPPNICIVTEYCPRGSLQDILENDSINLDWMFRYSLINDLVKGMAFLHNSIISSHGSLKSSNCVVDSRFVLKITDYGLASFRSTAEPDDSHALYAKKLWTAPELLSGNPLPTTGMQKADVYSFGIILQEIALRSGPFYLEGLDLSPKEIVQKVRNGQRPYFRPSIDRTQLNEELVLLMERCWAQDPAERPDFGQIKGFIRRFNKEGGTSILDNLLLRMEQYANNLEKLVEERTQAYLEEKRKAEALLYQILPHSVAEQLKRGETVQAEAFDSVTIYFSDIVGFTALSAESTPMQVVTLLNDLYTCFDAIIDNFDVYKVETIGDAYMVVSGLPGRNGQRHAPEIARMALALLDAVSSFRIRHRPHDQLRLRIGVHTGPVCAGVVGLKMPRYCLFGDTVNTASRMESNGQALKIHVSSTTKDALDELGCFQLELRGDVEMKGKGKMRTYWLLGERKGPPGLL
# Bfl-1 A1 inh – inhibitors of the anti-apoptotic protein A1, read as caspase activation; MEF A1-2A-BIM cells, Caspase-Glo 3/7 luminescence, 3 h; percent of clofoctol response, vehicle zero; caspase activation, % (test concentration not listed); hit rate 0.066% among 330,000; AID 2462;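 active = over half of replicate activation scores above 10%, or exactly half above 10 with the replicate mean above 10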
# NPR1 activator – GC-A (human) enzyme activation. P16066. activation, % at 10 µM. AID 1671463. HEK293 GC-A cells, cGMP TR-FRET, EC30 ANP; 0% at EC30 ANP, 100% saturating ANP. hit rate 0.14% among 370,000; in the data active = activation above about 40%
# * hit, by the source's call; ? = inconclusive; . = not tested or not shown.
SMILES,Tb MetRS inh,MT1-MMP act inh,SKN-1 block,NPR2 activator,Bfl-1 A1 inh,NPR1 activator
COc1cccc(-c2cc(C(F)(F)F)n3ncc(C(=O)NCC4CCCO4)c3n2)c1 (stereo not drawn),0,7,11,46*,0,35
O=C(CN1C(=O)S/C(=C\C=C\c2ccccc2)C1=O)Nc1ccccc1C(=O)O,0,7,2,0,0,-6
CCN(C(=O)CN1C(=O)S/C(=C\c2cccc(Cl)c2)C1=O)C1CCS(=O)(=O)C1 (stereo not drawn),0,-3,37*,0,0,3
O=C(NCc1ccc(F)cc1)c1nc(-c2cccs2)no1,0,9,2,-1,0,4
Cc1oncc1-c1csc(-c2ccccc2Cl)n1,0,0,45*,-5,-1,2
Cc1c(C)n(C)c2ccc(C(=O)NCCCN(C)C3CCCCC3)cc12,1,7,38*,-4,0,-8
O=C(CCN1CCC(c2ccccc2)C1)c1ccccc1 (stereo not drawn),0,-2,14,-2,0,59*
Cc1csc(CNc2ncnc3ccc(-c4ccoc4)cc23)c1,1,-14,2,37*,-1,36
Cn1c(=O)[nH]c(=O)c2c1nc(NC1CCCC1)n2Cc1ccccc1,0,3,3,32,1,44*
CC(=O)N1[C@@H](CO)[C@@H](c2ccc(-c3cccc(F)c3)cc2)[C@@H]1CNCC1CCC1,.,.,.,0,.,-1
c1cc(Nc2cccc3nccnc23)c2nccnc2c1,0,-49,23,-3,0,-2
CCc1nnc(NC(=O)CC(C)c2ccccc2)s1 (stereo not drawn),-1,-8,36*,6,0,-1
COc1ccc(CNC(=O)c2c(N)n(CCCN3CCOCC3)c3nc4ccccc4nc23)cc1,-1,-1,36*,-5,0,-4
O=C(NCCOc1ccc(Cl)cc1)c1ccc2ccccc2n1,0,-2,39*,-3,-1,2
O=C(Nc1nc(SCc2ccc(F)cc2)ns1)c1ccco1,0,-3,54*,2,-1,1
O=C(Nc1ccc(Cl)cc1)N1CCSC1=NCc1ccccc1,0,2,5,1,-1,0
COc1ccc(-c2cc(C#N)nc(Cl)n2)cc1,0,-1,-1,20,0,78*
CCCCn1cnc2c(c1=O)c1nc3ccccc3nc1n2Cc1ccc2c(c1)OCO2,0,-5,4,52*,0,52*
CCOc1cccc2cc(C(=O)N3CCc4ccccc43)c(=O)oc12,-1,3,47*,7,0,-2
Clc1ccsc1-c1ccnc(-n2cccc2)n1,-1,-2,27,1,0,-5
CCCCc1ccc(NC(=O)CN(C)CC(=O)Nc2ccccc2Cl)cc1,-1,-5,6,1,18*,0
CCOC(=O)CC[C@@]1(C(=O)OCC)C[C@@H](CC(=O)NCCCN2CCCC2=O)C(=O)N2CCCC=C21,.,.,.,-6,.,1
c1ccc(-c2nc3cc4ccccc4cc3[nH]2)nc1,-3,11,42*,1,-8,2
O=C(CCN1CCC(c2ccccc2)C1)c1cccs1 (stereo not drawn),0,0,-2,0,0,52*
COc1ccc(-c2csc(Nc3ccccc3)n2)cc1,0,2,35*,-10,-6,20
SMILES,Tb MetRS inh,MT1-MMP act inh,SKN-1 block,NPR2 activator,Bfl-1 A1 inh,NPR1 activator
Nc1cc(=O)[nH]c(SCC(=O)Nc2ccc(Cl)c(Cl)c2)n1,2,3,-6,-3,0,7
CCN(CC)c1ccc(/C=C2/C(=O)c3ccc(C(=O)O)cc3C2=O)cc1,-1,-30,52*,-5,-5,3
O=C(Nc1ccc(F)cc1)c1ccccc1F,0,-4,22,0,-5,-5
O=C(C1CCN(S(=O)(=O)c2c(Cl)cccc2Cl)CC1)N1CCCC1,0,1,35*,-1,2,-2
O=C(/C=C/c1ccc(Br)cc1)c1ccc(NC2=NCCCS2)cc1,1,-11,83*,-9,?,-22
CCOc1ccc(CCNC(=O)CCc2nc3ccccc3[nH]2)cc1OCC,3,-3,-9,3,0,-1
C(=N\Nc1nc2ccccc2[nH]1)/c1ccccc1,3,8,1,-6,-2,-5
c1ccc(Cc2nn3c(Cn4nnc5ccccc54)nnc3s2)cc1,-1,4,18,4,21*,6
CCN(CC)C(=O)Oc1ccc(Br)c2ccccc12,1,-1,37*,-2,3,-5
C=CCc1cccc(C=NNC(=O)c2ccco2)c1O,.,.,.,-10,.,1
Cc1ccc(-n2c(Cc3cccs3)nnc2SCC(=O)Nc2cccc3ccccc23)cc1,.,.,.,-12,.,-12
COCCCNC(=O)C[C@H]1C[C@@]2(C(=O)OC)C(=C[C@H](COCc3ccccc3)O[C@@H]2C)N(Cc2ccccc2)C1=O,.,.,.,-2,.,4
CCCCCCc1cc2cc(-c3nnc(-c4ccccc4O)o3)c(=O)oc2cc1O,-1,-475,57*,10,0,10
COC(=O)C[C@H]1CC[C@@H]2[C@@H](COc3ccc(NC(=O)c4ccccc4)cc3C(=O)N2C)O1,.,.,.,-3,.,3
O=C(O)CN1C(=O)/C(=C\c2cccc(OC(=O)c3ccco3)c2)SC1=S,0,-2,19,3,-1,0
CC(C)N=C(N)N=C(N)Nc1ccc(Cl)cc1,2,-6,11,0,.,4
COc1ccc(-n2c(N)c(C(=O)NCC3CCCO3)c3nc4ccccc4nc32)c(OC)c1 (stereo not drawn),0,6,5,40*,0,40*
CC1(C)CC(=O)N(CC(=O)N2CCN(Cc3ccccc3)CC2)c2ccccc2S1(=O)=O,.,.,.,11,.,0
CC(C)C(=O)N1CC[C@H]2[C@H](CCCN2Cc2cc(F)cc(F)c2)C1,.,.,.,4,.,0
Clc1ccc2[nH]c3c(NCC4CCCO4)ncnc3c2c1 (stereo not drawn),.,.,.,12,1,4
Cc1ccc(NC2=NC(c3ccccc3)n3c(nc(C)cc3=O)N2)c(C)c1 (stereo not drawn),1,2,-4,38*,0,29

# Screens (PubChem BioAssay)
